Results on four compounds are retold here after ChEMBL document CHEMBL4387724, “2-Pyridineformamide N(4)-ring incorporated thiosemicarbazones inhibit MCF-7 cells by inhibiting JNK pathway” (Bioorg Med Chem Lett, 2019).

One may read the pIC50 as the negative decadic logarithm of the IC50, by convention in mol/L.

Assay [1] has as its system A-431. Description: Cytotoxicity against human A431 cells assessed as reduction in cell growth at 1 uM incubated for 72 hrs by MTT assay relative to control. The following applies: A-431, 72 h, read-out: GI. The format is functional. In outline: (§1)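 Cells grown in DMEM with 10% FBS and penicillin-streptomycin at 37 °C, 5% CO2, seeded at 3000 cells/well and attached overnight. Screening series given at 1, 3, 10, 100 μM; follow-up agent at 100 nM–3 μM; both 72 h, with 0.1% DMSO vehicle. MTT (5 mg/mL stock) added for 3 h at 37 °C, formazan dissolved in DMSO, absorbance read at 570 nm. Viability expressed as % of DMSO-treated wells from replicates.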
(Formazan colour is commonly taken as a measure of viable cells.)

Assay [2] relates to A-375. Nature of the assay: Cytotoxicity against human A375 cells assessed as reduction in cell growth at 100 uM incubated for 72 hrs by MTT assay relative to control. The format is functional. The following applies: A-375, 72 h, read-out: GI. In outline: as §1
Assay [3] deals with HeLa. Description: Cytotoxicity against human HeLa cells assessed as reduction in cell growth at 3 uM incubated for 72 hrs by MTT assay relative to control. The format is functional. The conditions noted are these: read-out: GI. In outline:
as §1

The test system of assay [4] is A-375. Nature of the assay: Cytotoxicity against human A375 cells assessed as reduction in cell growth at 10 uM incubated for 72 hrs by MTT assay relative to control. The conditions noted are these: A-375, 72 h, read-out: GI. The format is functional. In outline:
as §1

For assay [5], the system named is HeLa. Description: Cytotoxicity against human HeLa cells assessed as reduction in cell growth incubated for 72 hrs by MTT assay. The format is functional, cell-based. In outline:
as §1

In assay [6] the test system is HeLa. Description: Cytotoxicity against human HeLa cells assessed as reduction in cell growth at 10 uM incubated for 72 hrs by MTT assay relative to control. The format is functional. The conditions noted are these: read-out: GI. In outline:
as §1

For assay [7], the system named is MCF7. Description: Cytotoxicity against human MCF7 cells assessed as reduction in cell growth at 10 uM incubated for 72 hrs by MTT assay relative to control. The following applies: MCF7, 72 h, read-out: GI. In kind it is functional. In a few lines:
as §1

Assay [8] deals with A-375. Nature of the assay: Cytotoxicity against human A375 cells assessed as reduction in cell growth at 1 uM incubated for 72 hrs by MTT assay relative to control. In kind it is functional. The following applies: A-375, 72 h, read-out: GI. In outline: as §1
In assay [9] the test system is HeLa. Description: Cytotoxicity against human HeLa cells assessed as reduction in cell growth at 1 uM incubated for 72 hrs by MTT assay relative to control. In kind it is functional. The conditions noted are these: read-out: GI. In a few lines: as §1
Assay [10] deals with HeLa. Nature of the assay: Cytotoxicity against human HeLa cells assessed as reduction in cell growth at 100 uM incubated for 72 hrs by MTT assay relative to control. The format is functional. The following applies: read-out: GI. In a few lines: as §1
The test system of assay [11] is A-431. Description: Cytotoxicity against human A431 cells assessed as reduction in cell growth incubated for 72 hrs by MTT assay. The conditions noted are these: A-431, 72 h. The format is functional, cell-based. In a few lines:
as §1

Assay [12] relates to MCF7. Description: Cytotoxicity against human MCF7 cells assessed as reduction in cell growth incubated for 72 hrs by MTT assay. The conditions noted are these: MCF7, 72 h. The format is functional, cell-based. In outline: as §1
The test system of assay [13] is A-431. Nature of the assay: Cytotoxicity against human A431 cells assessed as reduction in cell growth at 100 uM incubated for 72 hrs by MTT assay relative to control. In kind it is functional. The following applies: A-431, 72 h, read-out: GI. In a few lines:
as §1

The subject of assay [14] is MCF7. Description: Cytotoxicity against human MCF7 cells assessed as reduction in cell growth at 100 uM incubated for 72 hrs by MTT assay relative to control. The format is functional. The conditions noted are these: MCF7, 72 h, read-out: GI. In outline:
as §1

Assay [15] has as its system A-375. Description: Cytotoxicity against human A375 cells assessed as reduction in cell growth at 30 uM incubated for 72 hrs by MTT assay relative to control. In kind it is functional. The following applies: A-375, 72 h, read-out: GI.
The test system of assay [16] is A-431. Description: Cytotoxicity against human A431 cells assessed as reduction in cell growth at 30 uM incubated for 72 hrs by MTT assay relative to control. In kind it is functional. The conditions noted are these: A-431, 72 h, read-out: GI.
Assay [17] concerns A-431. Description: Cytotoxicity against human A431 cells assessed as reduction in cell growth at 10 uM incubated for 72 hrs by MTT assay relative to control. The following applies: A-431, 72 h, read-out: GI. The format is functional. In a few lines:
as §1

Assay [18] concerns MCF7. Description: Cytotoxicity against human MCF7 cells assessed as reduction in cell growth at 3 uM incubated for 72 hrs by MTT assay relative to control. In kind it is functional. The following applies: MCF7, 72 h, read-out: GI. In outline:
as §1

Assay [19] relates to MCF7. Description: Cytotoxicity against human MCF7 cells assessed as reduction in cell growth at 1 uM incubated for 72 hrs by MTT assay relative to control. The conditions noted are these: MCF7, 72 h, read-out: GI. In kind it is functional. In a few lines: as §1
In assay [20] the test system is A-375. Nature of the assay: Cytotoxicity against human A375 cells assessed as reduction in cell growth at 3 uM incubated for 72 hrs by MTT assay relative to control. The following applies: A-375, 72 h, read-out: GI. In kind it is functional. In a few lines:
as §1

In assay [21] the test system is HeLa. Nature of the assay: Cytotoxicity against human HeLa cells assessed as reduction in cell growth at 30 uM incubated for 72 hrs by MTT assay relative to control. In kind it is functional. The conditions noted are these: read-out: GI.
The test system of assay [22] is MCF7. Description: Cytotoxicity against human MCF7 cells assessed as reduction in cell growth at 30 uM incubated for 72 hrs by MTT assay relative to control. The format is functional. The conditions noted are these: MCF7, 72 h, read-out: GI.
Assay [23] has as its system A-431. Description: Cytotoxicity against human A431 cells assessed as reduction in cell growth at 3 uM incubated for 72 hrs by MTT assay relative to control. In kind it is functional. The following applies: A-431, 72 h, read-out: GI. In a few lines: as §1
Assay [24] relates to A-375. Description: Cytotoxicity against human A375 cells assessed as reduction in cell growth incubated for 72 hrs by MTT assay. In kind it is functional, cell-based. The following applies: A-375, 72 h. In outline: as §1

pIC50: −log10 of the molar value.

On to `N/C(=N\NC(=S)N1CCCC1)c1ccccn1`, for which the inhibition of growth at 1 µM in the assay on A-431 [1] was 39.8%; in the assay on A-375 [8], 65.7%; with HeLa [9], 24.7%; in the assay with MCF7 [19], 45.9%. Besides, the inhibition of growth at 100 µM came out at 87.8% with A-375 [2], 89.1% in the assay on HeLa [10], 83.8% with A-431 [13] and 74.9% in the assay with MCF7 [14]. Moreover, the inhibition of growth at 3 µM with HeLa [3] stood at 38.5%; in the assay on MCF7 [18] it was 49.8%; in the assay on A-375 [20], 80%; with A-431 [23], 70.9%. Moreover, the inhibition of growth at 10 µM with A-375 [4] came out at 83.9%; in the assay with HeLa [6], 63.5%; in the assay on MCF7 [7], 51.7%; with A-431 [17], 77.2%. Also, the pIC50 was 5.21 in the assay on HeLa [5], 5.77 in the assay with A-431 [11], 5.44 in the assay on MCF7 [12] and 6.22 with A-375 [24]. In addition, the inhibition of growth at 30 µM in the assay on A-375 [15] was found to be 86%; in the assay on A-431 [16] it was 85.2%; with HeLa [21] it was 84.5%; in the assay on MCF7 [22], 54.6%.

Regarding `N/C(=N\NC(=S)N1CCCCC1)c1ccccn1`, the inhibition of growth at 1 µM worked out at 24.4% in the assay on A-431 [1], 72.5% in the assay with A-375 [8], 15.5% in the assay on HeLa [9] and 15.4% in the assay on MCF7 [19]. The inhibition of growth at 100 µM in the assay with A-375 [2] was 88.5%; in the assay on HeLa [10], 86%; in the assay on A-431 [13], 85.6%; in the assay on MCF7 [14], 77.7%. In addition, the inhibition of growth at 3 µM amounted to 49.2% with HeLa [3], 38.6% in the assay with MCF7 [18], 86.5% with A-375 [20] and 27% in the assay with A-431 [23]. Besides, the inhibition of growth at 10 µM is 85.8% in the assay with A-375 [4], 55.7% with HeLa [6], 53.1% in the assay on MCF7 [7] and 68.1% in the assay on A-431 [17]. Besides, the pIC50 in the assay on HeLa [5] was 5.42; with A-431 [11] it was 5.16; in the assay with MCF7 [12], 5.07; in the assay with A-375 [24] it was 6.17. The inhibition of growth at 30 µM worked out at 87% in the assay on A-375 [15], 79.7% in the assay with A-431 [16], 76.9% with HeLa [21] and 69.3% with MCF7 [22].

Turning to `Cc1ccnc(/C(N)=N/NC(=S)N2CCCCC2)c1`, the inhibition of growth at 1 µM was 31.1% with A-431 [1], 33.5% with A-375 [8], 15.3% with HeLa [9] and 21.2% in the assay on MCF7 [19]. The inhibition of growth at 100 µM was 85.6% with A-375 [2], 70.8% with HeLa [10], 77.6% in the assay with A-431 [13] and 80.1% in the assay on MCF7 [14]. The inhibition of growth at 3 µM in the assay with HeLa [3] was 23.9%; with MCF7 [18] it was 29.4%; in the assay on A-375 [20] it was 69.5%; with A-431 [23] it was 36.5%. The inhibition of growth at 10 µM with A-375 [4] stood at 81.2%; with HeLa [6] it was 62.1%; in the assay on MCF7 [7], 40.7%; with A-431 [17], 39.7%. The pIC50 in the assay with HeLa [5] is 5.11; with A-431 [11] it was 4.72; in the assay with MCF7 [12], 4.73; in the assay on A-375 [24] it was 5.72. Further, the inhibition of growth at 30 µM in the assay with A-375 [15] is 80%; in the assay on A-431 [16], 62.8%; in the assay on HeLa [21], 69.1%; with MCF7 [22], 61.7%.

As for `Cc1ccnc(/C(N)=N/NC(=S)N2CCCC2)c1`, the inhibition of growth at 1 µM in the assay on A-431 [1] came out at 58.5%; with A-375 [8], 69%; in the assay with HeLa [9] it was 25.9%; in the assay on MCF7 [19], 49%. The inhibition of growth at 100 µM with A-375 [2] stood at 88.8%; in the assay with HeLa [10], 88.1%; with A-431 [13] it was 86.9%; in the assay on MCF7 [14] it was 87.7%. In addition, the inhibition of growth at 3 µM turned out to be 52.1% with HeLa [3], 57.7% with MCF7 [18], 80% in the assay on A-375 [20] and 63% with A-431 [23]. Moreover, the inhibition of growth at 10 µM in the assay on A-375 [4] turned out to be 86%; in the assay on HeLa [6], 67%; in the assay on MCF7 [7] it was 63.6%; with A-431 [17] it was 71.2%. Besides, the pIC50 in the assay with HeLa [5] is 5.72; in the assay with A-431 [11] it was 6.05; in the assay on MCF7 [12], 5.92; in the assay on A-375 [24], 6.14. The inhibition of growth at 30 µM in the assay on A-375 [15] amounted to 87.9%; in the assay with A-431 [16] it was 84.2%; in the assay with HeLa [21] it was 86.4%; in the assay with MCF7 [22], 82.2%.
